ChEMBL document CHEMBL1153436, “2-Pyridyl P1'-substituted symmetry-based human immunodeficiency virus protease inhibitors (A-792611 and A-790742) with potential for convenient dosing and reduced side effects” (J Med Chem, 2009)

Legend:
[1] = system: Human immunodeficiency virus 1; assay: Antiviral activity against wild-type HIV1 pNL4-3 infected in human MT4 cells after 5 days by MTT assay; assay type: functional, organism-based; conditions: Human immunodeficiency virus 1, MT4, 120 h
[2] = AUC in Sprague-Dawley rat at 5 mg/kg, po in presence of ritonavir; assay type: ADME, organism-based; set-up: dose 5 mg/kg, route oral; conditions: plasma
How it was run: (§1)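 Male Sprague-Dawley-derived rats (n = 3) dosed iv or by oral gavage with 5 mg/mL solutions in 5% dextrose containing 20% ethanol, 30% propylene glycol and methanesulfonic acid equivalents. Plasma was sampled at 10 time points over 8 h, extracted into ethyl acetate/hexane and analysed by reversed-phase HPLC with internal standard. AUC in µg·h/mL.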

[3] = Half life in Sprague-Dawley rat at 5 mg/kg, iv; assay type: ADME, organism-based; set-up: dose 5 mg/kg, route intravenous; conditions: in vivo; how it was run: as §1
[4] = system: Human immunodeficiency virus 1; assay: Fold resistance, ratio of EC50 for HIV1 bearing protease gene with A17 mutation to EC50 for wild-type HIV1 pNL4-3; assay type: functional
How it was run: (§2)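 HIV-1 A17 mutant clone carrying protease mutations L10F, V32I, M46I, I47V, Q58E and I84V, generated by in vitro serial passage under LPV/RTV. EC50 was determined in MT-4 cells. Wild-type reference strain was HIV-1 pNL4-3.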

[5] = Oral bioavailability in Sprague-Dawley rat at 5 mg/kg; assay type: ADME, organism-based; conditions: in vivo; how it was run: as §1
[6] = system: Human immunodeficiency virus 1; assay: Antiviral activity against wild-type HIV1 pNL4-3 infected in human MT4 cells after 5 days by MTT assay in presence of 50% human serum; assay type: functional, organism-based; conditions: Human immunodeficiency virus 1, MT4, 120 h
[7] = system: Human immunodeficiency virus 1; assay: Antiviral activity against HIV1 bearing protease gene with A17 mutation infected in human MT4 cells after 5 days by MTT assay; assay type: functional, organism-based; conditions: Human immunodeficiency virus 1, MT4, 120 h; how it was run: as §2
[8] = Clearance in Sprague-Dawley rat at 5 mg/kg, iv; assay type: ADME, organism-based; set-up: dose 5 mg/kg, route intravenous; conditions: in vivo; how it was run: as §1
[9] = AUC in Sprague-Dawley rat at 5 mg/kg, po; assay type: ADME, organism-based; set-up: dose 5 mg/kg, route oral; conditions: plasma; how it was run: as §1
[10] = system: Serum; assay: Drug level in Gunn rat serum at 250 mg/kg coadministered with ritonavir measured on day 1; assay type: ADME, organism-based; set-up: dose 250 mg/kg; conditions: in vivo
How it was run: (§3)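 Gunn rats (n = 8-10 per arm) dosed orally with compound in 5% ethanol/95% propylene glycol with p-toluenesulfonic acid, together with 50 mg/kg RTV. Plasma was sampled 4 h after the first and second doses. Drug was measured by HPLC and bilirubin […]. Change in bilirubin (mg/dL) reported as mean with SD.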

[11] = system: Rattus norvegicus; assay: Toxicity in Gunn rat assessed as unconjugated-bilirubin level at 250 mg/kg coadministered with ritonavir measured on day 1; assay type: organism-based; set-up: dose 250 mg/kg; conditions: in vivo; how it was run: as §3
[12] = system: Human immunodeficiency virus 1; assay: Antiviral activity against HIV1 bearing protease gene with P25 mutation infected in human MT4 cells after 5 days by MTT assay; assay type: functional, organism-based; conditions: Human immunodeficiency virus 1, MT4, 120 h
[13] = system: Human immunodeficiency virus 1; assay: Antiviral activity against HIV1 bearing protease gene with B26 mutation infected in human MT4 cells after 5 days by MTT assay; assay type: functional, organism-based; conditions: Human immunodeficiency virus 1, MT4, 120 h

Compound | EC50 [1] [nM] | AUC [2] [ng·h/mL] | half-life [3] [min] | Ratio EC50 [4] | bioavailability [5] [%] | EC50 [6] [nM] | EC50 [7] [nM] | clearance [8] [mL/min/kg] | AUC [9] [ng·h/mL] | Drug uptake [10] [µg/mL] | Activity [11] [mg/dL] | EC50 [12] [nM] | EC50 [13] [nM]
COC(=O)N[C@H](C(=O)N[C@@H](Cc1ccc(-c2ccccn2)cc1)C[C@H](O)[C@H](Cc1ccccc1)NC(=O)[C@@H](N1CCN(Cc2ccnc3ccccc23)C1=O)C(C)(C)C)C(C)(C)C | 4 | 2860 | 66 | <1 | 0.6 | 19 | 2 | 30 | 20 |  |  |  | 
COC(=O)N[C@H](C(=O)N[C@@H](Cc1ccc(-c2ccccn2)cc1)C[C@H](O)[C@H](Cc1ccccc1)NC(=O)[C@@H](N1CCN(Cc2cccc(C)n2)C1=O)C(C)(C)C)C(C)(C)C | 13 |  |  | 1 |  | 62 | 15 |  |  | 5.83 | 0.233 |  | 
COC(=O)N[C@H](C(=O)N[C@@H](Cc1ccc(-c2ccccn2)cc1)[C@@H](O)C[C@H](Cc1ccccc1)NC(=O)[C@@H](N1CCN(Cc2csc(C)n2)C1=O)C(C)(C)C)C(C)(C)C | 3 | 8400 | 30 | <1 | 11.2 | 34 | 2 | 31.7 | 320 |  |  |  | 
COC(=O)N[C@H](C(=O)N[C@@H](Cc1ccc(-c2ccccn2)cc1)C[C@H](O)[C@H](Cc1ccccc1)NC(=O)[C@@H](N1CCN(Cc2cccc(C)c2)C1=O)C(C)(C)C)C(C)(C)C | 5 | 2700 | 84 | 8 | 0.8 | 25 | 41 | 29.3 | 20 |  |  |  | 
COC(=O)N[C@H](C(=O)N[C@@H](Cc1ccc(-c2ccccn2)cc1)C[C@H](O)[C@H](Cc1ccccc1)NC(=O)[C@@H](N1CCN(Cc2ccccc2OC)C1=O)C(C)(C)C)C(C)(C)C | 4 | 9380 | 72 | 12 | 3.1 | 17 | 49 | 36 | 70 |  |  |  | 
COC(=O)N[C@H](C(=O)N[C@@H](Cc1ccc(-c2ccccn2)cc1)C[C@H](O)[C@H](Cc1ccccc1)NC(=O)[C@@H](N1CCN(Cc2ccccc2N)C1=O)C(C)(C)C)C(C)(C)C | 4 | 1250 | 72 | 5 | 2.9 | 20 | 21 | 33.2 | 80 |  |  |  | 
COC(=O)N[C@H](C(=O)N[C@@H](Cc1ccccc1)C[C@H](O)[C@H](Cc1ccccc1)NC(=O)[C@@H](N1CCN(Cc2cccc(C)n2)C1=O)C(C)(C)C)C(C)(C)C | 13 |  |  | 7 |  | 179 | 88 |  |  | 18.68 | 0.195 |  | 
COC(=O)N[C@H](C(=O)N[C@@H](Cc1ccc(-c2ccccn2)cc1)[C@@H](O)C[C@H](Cc1ccccc1)NC(=O)[C@@H](N1CCN(Cc2cccc(C(C)(C)O)n2)C1=O)C(C)(C)C)C(C)(C)C | 4 | 1820 | 54 | <1 | 17 | 19 | 2 | 16.7 | 880 |  |  |  | 
COC(=O)N[C@H](C(=O)N[C@@H](Cc1ccc(-c2ccccn2)cc1)[C@@H](O)C[C@H](Cc1ccccc1)NC(=O)[C@@H](N1CCN(Cc2ccnc3ccccc23)C1=O)C(C)(C)C)C(C)(C)C | 2 | 3300 | 24 | <1 | 1.1 | 15 | 1 | 33.3 | 50 |  |  |  | 
COC(=O)N[C@H](C(=O)N[C@@H](Cc1ccccc1)[C@@H](O)CN(Cc1ccc(-c2ccccn2)cc1)NC(=O)[C@@H](NC(=O)OC)C(C)(C)C)C(C)(C)C [ATAZANAVIR] | 3 |  |  |  |  |  | 250 |  |  |  |  | 298 | 74
COC(=O)N[C@H](C(=O)NN(Cc1ccccc1)C[C@H](O)[C@H](Cc1ccccc1)NC(=O)[C@@H](N1CCN(Cc2cccc(C)n2)C1=O)C(C)(C)C)C(C)(C)C |  |  |  |  |  |  |  |  |  | 13.28 | 0.429 |  | 
COC(=O)N[C@H](C(=O)N[C@@H](Cc1ccc(-c2ccccn2)cc1)C[C@H](O)[C@H](Cc1ccccc1)NC(=O)[C@@H](N1CCN(Cc2csc(-c3cccnc3)n2)C1=O)C(C)(C)C)C(C)(C)C | 8 | 120 | 42 | 1 | 0.8 | 26 |  | 34.2 | 20 |  |  |  | 
COC(=O)N[C@H](C(=O)N[C@H](Cc1ccc(-c2ccccn2)cc1)C[C@H](O)[C@H](Cc1ccccc1)NC(=O)[C@@H](N1CCN(Cc2csc(C)n2)C1=O)C(C)(C)C)C(C)(C)C | 3 | 1980 | 24 | 4 | 5.9 | 15 | 12 | 31 | 160 |  |  |  | 
CC(C)CN(C[C@@H](O)[C@H](Cc1ccccc1)NC(=O)O[C@H]1CO[C@H]2OCC[C@H]21)S(=O)(=O)c1ccc(N)cc1 |  |  |  |  |  |  | 338 |  |  |  |  | 515 | 587
Cc1cccc(C)c1OCC(=O)N[C@@H](Cc1ccccc1)[C@@H](O)C[C@H](Cc1ccccc1)NC(=O)[C@H](C(C)C)N1CCCNC1=O [LOPINAVIR] |  |  |  | 59 |  | 152 | 1060 |  |  |  |  | > 10000 | 3790
COC(=O)N[C@H](C(=O)N[C@H](Cc1ccc(-c2ccccn2)cc1)C[C@H](O)[C@H](Cc1ccccc1)NC(=O)[C@@H](N1CCN(Cc2ccnc3ccccc23)C1=O)C(C)(C)C)C(C)(C)C | 5 | 9200 | 36 | 2 | 0 | 21 | 8 | 41.7 |  |  |  |  | 
COC(=O)N[C@H](C(=O)N[C@H](Cc1ccc(-c2ccccn2)cc1)C[C@H](O)[C@H](Cc1ccccc1)NC(=O)[C@@H](N1CCN(Cc2nc3ccccc3n2C)C1=O)C(C)(C)C)C(C)(C)C | 3 | 1170 | 42 | 7 | 0.1 | 33 | 20 | 54 |  |  |  |  | 
COC(=O)N[C@H](C(=O)N[C@@H](Cc1ccc(-c2ccccn2)cc1)[C@@H](O)C[C@H](Cc1ccccc1)NC(=O)[C@@H](N1CCN(Cc2csc(-c3cccnc3)n2)C1=O)C(C)(C)C)C(C)(C)C | 2 | 260 | 48 | <1 | 1.6 | 18 | 1 | 46.7 | 30 |  |  |  | 
COC(=O)N[C@H](C(=O)N[C@@H](Cc1ccc(-c2ccccn2)cc1)[C@@H](O)C[C@H](Cc1ccccc1)NC(=O)[C@@H](N1CCN(Cc2nc3ccccc3n2C)C1=O)C(C)(C)C)C(C)(C)C | 7 |  |  | <1 |  | 82 | 3 |  |  |  |  |  | 
COC(=O)N[C@H](C(=O)N[C@@H](Cc1ccc(-c2ccccn2)cc1)C[C@H](O)[C@H](Cc1ccccc1)NC(=O)[C@@H](N1CCN(Cc2cccc(C(C)(C)O)n2)C1=O)C(C)(C)C)C(C)(C)C | 6 | 830 | 60 |  | 5.7 | 53 | 4 | 23.3 | 200 |  |  |  | 
COC(=O)N[C@H](C(=O)N[C@@H](Cc1ccc(-c2ccccn2)cc1)C[C@H](O)[C@H](Cc1ccccc1)NC(=O)[C@@H](N1CCN(Cc2ccc(F)cc2)C1=O)C(C)(C)C)C(C)(C)C | 6 |  |  | 7 |  | 33 | 42 |  |  |  |  |  | 
COC(=O)N[C@H](C(=O)N[C@H](Cc1ccc(-c2ccccn2)cc1)C[C@H](O)[C@H](Cc1ccccc1)NC(=O)[C@@H](N1CCN(Cc2csc(-c3cccnc3)n2)C1=O)C(C)(C)C)C(C)(C)C | 2 |  |  | 4 |  | 15 | 7 |  |  |  |  |  | 
